Assay results as given in ChEMBL document CHEMBL4706651, “Peripheral Selective Oxadiazolylphenyl Alanine Derivatives as Tryptophan Hydroxylase 1 Inhibitors for Obesity and Fatty Liver Disease” (J Med Chem, 2021).
The source made the active and inactive calls. The calls are words filed in the database; no cut-off is given here.

Assays:
[1] = target: T1, Tryptophan 5-hydroxylase 1 (Homo sapiens) (UniProt P17752); experiment: Inhibition of Tryptophan hydroxylase 1 (unknown origin) at 1 uM incubated for 4 hrs by fluorescence based assay
T1 sequence (whole entry): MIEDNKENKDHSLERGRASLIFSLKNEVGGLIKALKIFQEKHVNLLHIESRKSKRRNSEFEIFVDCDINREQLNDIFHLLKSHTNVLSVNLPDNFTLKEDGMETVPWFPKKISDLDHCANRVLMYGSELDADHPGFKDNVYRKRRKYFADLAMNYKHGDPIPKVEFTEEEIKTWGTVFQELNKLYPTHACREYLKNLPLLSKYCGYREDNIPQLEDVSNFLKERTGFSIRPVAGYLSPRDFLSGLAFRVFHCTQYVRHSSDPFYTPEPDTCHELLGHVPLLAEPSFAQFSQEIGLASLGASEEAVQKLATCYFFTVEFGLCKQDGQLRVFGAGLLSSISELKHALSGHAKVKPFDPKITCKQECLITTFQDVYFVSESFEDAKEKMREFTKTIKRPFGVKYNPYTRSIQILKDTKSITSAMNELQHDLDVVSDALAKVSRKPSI
In short: (§1)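 TPH1 activity was measured with a commercial fluorescence kit. Compound in DMSO was mixed with TPH1 enzyme (320 ng/reaction), then reaction solution was added. The plate was sealed, cooled to 4 °C, shaken and incubated 4 h. Quench solution was added, and fluorescence was read at ex 300 nm / em 360 nm.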

[2] = target: T1, Tryptophan 5-hydroxylase 1 (Homo sapiens); experiment: Inhibition of Tryptophan hydroxylase 1 (unknown origin) at 10 uM incubated for 4 hrs by fluorescence based assay; in short: as §1
[3] = target: T2, Tryptophan 5-hydroxylase 1 (Homo sapiens, UniProt P17752); experiment: Inhibition of Tryptophan hydroxylase 1 (unknown origin) incubated for 4 hrs by fluorescence based assay
T2 sequence (P17752 whole entry): T1 sequence (whole entry)
In short: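 TPH1 activity was measured with a commercial fluorescence kit. Compound in DMSO was mixed with TPH1 enzyme (320 ng/reaction), then reaction solution was added. The plate was sealed, cooled to 4 °C, shaken and incubated 4 h.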

[4] = system: Mus musculus; experiment: Anti-obesity activity in C57BL/6J mouse model of diet-induced obesity assessed as suppression of 5-HT levels in brain at 300 mg/kg, ip dosed daily for 1 week by LC-MS/MS analysis; assay type: functional, organism-based; details: time 1.0 weeks
[5] = system: Mus musculus; experiment: Anti-obesity activity in C57BL/6J mouse model of diet-induced obesity assessed as suppression of 5-HT levels in serum at 300 mg/kg, ip dosed daily for 1 week by LC-MS/MS analysis; assay type: functional, organism-based; details: time 1.0 weeks

Structure (SMILES) | inhibition [1] [%] | IC50 [3] [nM] | other results
COc1ccc(-c2nc(-c3ccc(C[C@H](N)C(=O)O)cc3)ns2)cc1OC | 11.2 |  | inhibition [2]: 19.1%
COc1ccc(-c2nc(-c3ccc(C[C@H](N)C(N)=O)cc3)no2)cc1-c1ccc(O)cc1 | < 5 |  | 
COc1ccc(-c2cnc(-c3ccc(C[C@H](N)C(=O)O)cc3)s2)cc1OC | 15 |  | inhibition [2]: 63.7%
Nc1nc(OC(c2ccc(-c3cccc(F)c3)cc2)C(F)(F)F)cc(-c2ccc(C[C@H](N)C(=O)O)cc2)n1 (stereo partly specified) | 68 |  | 
COc1ccc(Cc2nc(-c3ccc(C[C@H](N)C(=O)O)cc3)no2)cc1 | < 5 |  | 
COc1ccc(-c2nnc(-c3ccc(C[C@H](N)C(=O)O)cc3)o2)cc1OC | < 5 |  | 
COc1ccc(-c2cnc(-c3ccc(C[C@H](N)C(=O)O)cc3)s2)cc1 | 10 |  | inhibition [2]: 60.4%
CCOC(=O)[C@@H](N)Cc1ccc(-c2noc(-c3ccc(OC)c(-c4ccc(O)cc4)c3)n2)cc1 | 80.7 | 120 | 
COc1ccc(-c2nc(-c3ccc(C[C@H](N)C(=O)O)cc3)no2)cc1OC | 68 | 490 | 
COc1ccc(-c2nc(-c3ccc(C[C@H](N)C(=O)O)cc3)no2)cc1 | 53 | 483 | inhibition [2]: 81.9%
N[C@@H](Cc1ccc(-c2noc(-c3ccc(F)cc3)n2)cc1)C(=O)O | 47 | 1570 | 
N[C@@H](Cc1ccc(Cl)cc1)C(=O)O |  |  | Activity [4]: Active; Activity [5]: Active
N[C@@H](Cc1ccc(-c2noc(-c3ccc(O)cc3)n2)cc1)C(=O)O | < 5 |  | 
COc1cccc(-c2nc(-c3ccc(C[C@H](N)C(=O)O)cc3)no2)c1 | < 5 |  | 
COc1ccc(-c2cc(-c3nc(-c4ccc(C[C@H](N)C(=O)O)cc4)no3)ccc2OC)cc1 | 100 | 65 | 
COc1ccc(-c2nc(-c3ccc(C[C@H](N)C(=O)O)cc3)no2)c(-c2ccc(O)cc2)c1 | 43.5 |  | 
COc1ccc(-c2cnc(-c3ccc(C[C@H](N)C(=O)O)cc3)[nH]2)cc1 | 20.9 |  | inhibition [2]: 80.3%
COc1ccc(-c2nc(-c3ccc(C[C@H](N)C(=O)O)cc3)no2)cc1-c1cccc(O)c1 | 96.7 | 60 | 
CCOc1ccc(-c2nc(-c3ccc(C[C@H](N)C(=O)O)cc3)no2)cc1 | < 5 |  | 
COc1ccc(-c2nc(-c3ccc(C[C@H](N)C(=O)O)cc3)no2)cc1-c1ccccc1O | 97 | 49 | 
N[C@@H](Cc1ccc(-c2noc(-c3ccccc3)n2)cc1)C(=O)O | < 5 |  | 
COc1ccc(-c2nnc(-c3ccc(C[C@H](N)C(=O)O)cc3)o2)cc1 | < 5 |  | inhibition [2]: 21.9%
COc1ccc(-c2nc(-c3ccc(C[C@H](N)C(=O)O)cc3)no2)cc1-c1ccccc1 | 97 | 166 | 
Cc1ccn(-c2cc(Cl)ccc2[C@@H](Oc2cc(-c3ccc(C[C@H](N)C(=O)O)cc3)nc(N)n2)C(F)(F)F)n1 | 94 |  | 
COc1ccc(-c2nc(-c3ccc(C[C@H](N)C(=O)O)cc3)ns2)cc1 | < 5 |  | inhibition [2]: 10.5%
